The target in series [1] is Vitamin K-dependent protein C (Homo sapiens, UniProt P04070). The series can be described thus: Inhibition of human activated Protein C using Mes-DArg-Pro-Arg-AMC as substrate by Dixon plot analysis. In short, it runs like this: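 Human aPC, 293 pM final. Run at room temperature in 50 mM Tris·HCl pH 8.0 with 154 mM NaCl. Substrate Mes-DArg-Pro-Arg-AMC, KM 26 μM. Fluorescence was read at ex 355 / em 460 nm, with reaction started by enzyme. Ki came from Dixon plots, mean of at least two measurements.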
Vitamin K-dependent protein C, sequence (P04070 43-197 limits assumed): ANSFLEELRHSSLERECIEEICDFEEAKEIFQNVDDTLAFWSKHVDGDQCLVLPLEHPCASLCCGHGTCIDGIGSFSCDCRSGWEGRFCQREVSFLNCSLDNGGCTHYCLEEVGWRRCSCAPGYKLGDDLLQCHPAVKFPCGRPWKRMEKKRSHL
Vitamin K-dependent protein C, sequence (P04070 212-461 limits assumed): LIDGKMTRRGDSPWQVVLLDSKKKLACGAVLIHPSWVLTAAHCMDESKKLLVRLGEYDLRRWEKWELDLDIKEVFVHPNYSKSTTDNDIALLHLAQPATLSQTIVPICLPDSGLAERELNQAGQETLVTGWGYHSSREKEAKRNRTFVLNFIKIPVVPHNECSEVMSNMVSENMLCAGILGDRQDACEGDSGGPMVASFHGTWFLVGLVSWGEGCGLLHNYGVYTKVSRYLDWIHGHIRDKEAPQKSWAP

Series [2] concerns Plasma. Briefly: Antifibrinolytic activity in human plasma assessed as inhibition of tPA-induced plasmin formation after 40 mins. In kind it is functional, cell-free. The procedure, abridged: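 Citrated human plasma at 37 °C with CaCl2 (12.5 mM in assay), tissue factor (stock 1/500 in assay) and tPA (12.3 nM in assay). Inhibitor dilutions, from 10 mM DMSO stocks diluted in 0.9% NaCl, were preincubated 5 min at 37 °C with these reagents, then started with prewarmed plasma. OD405 was read over 40 min.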

Series [3] deals with Plasma. Briefly: Inhibition of TF/Ca2+-induced clotting in human plasma at 10 to 200 nM after 40 mins. In kind it is cell-free. The note with it: 0.2 µM. The procedure, abridged:
(§1)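 Clotting was triggered in citrated human plasma at 37 °C by tissue factor (stock 1/500 in assay) plus CaCl2 (12.5 mM in assay), with tPA 12.3 nM present. Inhibitor was tested at 10–200 nM after 5 min preincubation of reagents at 37 °C. Clot formation was followed as the rapid initial OD405 rise to a plateau, read over 40 min.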

The target of series [4] is T1, Plasminogen (Homo sapiens, UniProt P00747). The series can be described thus: Binding affinity to human plasmin assessed as slow binding constant in presence of Mes-DArg-Phe-Arg-AMC after 20 mins by Dixon plot analysis.
Target sequence in this assay (P00747 97-580 limits assumed): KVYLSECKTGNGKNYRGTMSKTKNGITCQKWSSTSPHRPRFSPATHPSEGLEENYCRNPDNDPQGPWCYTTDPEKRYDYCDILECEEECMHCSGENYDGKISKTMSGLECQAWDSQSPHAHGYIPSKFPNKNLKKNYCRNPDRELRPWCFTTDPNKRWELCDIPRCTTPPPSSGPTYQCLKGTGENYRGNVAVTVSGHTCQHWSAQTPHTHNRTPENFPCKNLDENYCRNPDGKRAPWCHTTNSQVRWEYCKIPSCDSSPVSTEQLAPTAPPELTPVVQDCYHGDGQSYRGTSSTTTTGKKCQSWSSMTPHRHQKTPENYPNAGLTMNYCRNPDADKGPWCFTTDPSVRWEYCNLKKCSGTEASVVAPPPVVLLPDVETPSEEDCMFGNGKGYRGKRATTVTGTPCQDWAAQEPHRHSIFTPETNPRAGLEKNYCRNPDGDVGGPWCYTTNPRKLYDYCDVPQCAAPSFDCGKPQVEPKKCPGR
Target sequence in this assay (P00747 581-810 limits assumed): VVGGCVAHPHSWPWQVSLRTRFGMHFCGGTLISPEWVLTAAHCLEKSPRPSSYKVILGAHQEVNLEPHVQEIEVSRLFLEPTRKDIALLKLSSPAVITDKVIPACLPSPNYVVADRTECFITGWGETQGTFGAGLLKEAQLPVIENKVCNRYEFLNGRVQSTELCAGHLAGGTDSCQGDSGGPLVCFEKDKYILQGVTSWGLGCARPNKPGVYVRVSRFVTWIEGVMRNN
Series [5] addresses T1, Plasminogen. Briefly: Inhibition of human plasmin using Mes-DSer(Bzl)-Phe-Arg-AMC as substrate by Dixon plot analysis.
Target sequence in this assay (P00747 97-580 limits assumed): as the sequence (P00747 97-580 limits assumed) above
Target sequence in this assay (P00747 581-810 limits assumed): as the sequence (P00747 581-810 limits assumed) above
Another series has as its target Plasma kallikrein (Homo sapiens, UniProt P03952). Briefly: Inhibition of human plasma kallikrein using Mes-DArg-Pro-Arg-AMC as substrate by Dixon plot analysis. The procedure, abridged:
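Human plasma kallikrein (112 pM final) was assayed at room temperature in Tris·HCl 50 mM pH 8.0 with NaCl 154 mM. Mes-DArg-Pro-Arg-AMC served as substrate (KM 39 μM). Fluorescence was read at ex 355 / em 460 nm, with reactions started by enzyme.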

A further series addresses Prothrombin (Bos taurus, UniProt P00735). Briefly: Inhibition of bovine thrombin using Tos-Gly-Pro-Arg-AMC as substrate by Dixon plot analysis. In short, it runs like this: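 Bovine thrombin at 31 pM in assay, KM 5.4 μM for the substrate. Run at room temperature in 50 mM Tris·HCl pH 8.0 with 154 mM NaCl. Fluorescence read at ex 355 / em 460 nm, reaction started by enzyme addition. Ki from Dixon plots, average of at least two measurements.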

The next series deals with Coagulation factor X (Homo sapiens, UniProt P00742). The series can be described thus: Inhibition of human f10a using Mes-DArg-Pro-Arg-AMC as substrate by Dixon plot analysis. In short, it runs like this: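 Human factor Xa, 97 pM in assay, in 50 mM Tris·HCl pH 8.0 with 154 mM NaCl at room temperature. Fluorogenic substrate Mes-DArg-Pro-Arg-AMC (KM 28 μM), read at ex 355 / em 460 nm after starting with enzyme. Ki was taken from Dixon plots and averaged over at least two measurements.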
Coagulation factor X, sequence (P00742 41-179 limits assumed): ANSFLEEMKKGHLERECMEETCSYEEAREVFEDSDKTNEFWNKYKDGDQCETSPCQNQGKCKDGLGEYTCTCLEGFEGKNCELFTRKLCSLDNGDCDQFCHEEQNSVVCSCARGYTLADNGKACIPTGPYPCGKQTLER
Coagulation factor X, sequence (P00742 235-488 limits assumed): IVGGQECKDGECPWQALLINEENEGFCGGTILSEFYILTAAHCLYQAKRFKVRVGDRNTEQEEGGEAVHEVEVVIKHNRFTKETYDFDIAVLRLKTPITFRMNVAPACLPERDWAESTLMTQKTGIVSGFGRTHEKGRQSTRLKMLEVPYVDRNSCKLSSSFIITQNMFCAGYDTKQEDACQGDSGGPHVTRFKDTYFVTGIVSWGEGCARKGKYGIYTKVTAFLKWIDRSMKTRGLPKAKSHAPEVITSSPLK

Series [6] deals with Plasma. The series can be described thus: Potency index, ratio of aprotinin IC50 to compound IC50 for inhibition of tPA-induced plasmin formation in human plasma. The format is functional.
The target in series [7] is Trypsin (Sus scrofa, UniProt P00761). The series can be described thus: Inhibition of porcine trypsin using Mes-DArg-Gly-Arg-AMC as substrate by Dixon plot analysis. The procedure, abridged:
(§2)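 Porcine trypsin, 30 pM final, with substrate Mes-DArg-Gly-Arg-AMC (KM 8.3 μM). Buffer was 50 mM Tris·HCl pH 8.0 containing 154 mM NaCl, at room temperature. Reaction was started by enzyme and fluorescence read at ex 355 / em 460 nm. Ki was obtained from Dixon plots, mean of at least two measurements.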

Series [8] deals with Plasma. The series can be described thus: Inhibition of TF/Ca2+-induced clotting in human plasma after 40 mins. The format is cell-free. The procedure, abridged: as §1
Series [9] deals with Trypsin (Homo sapiens, UniProt P07477+P07478+P35030). The series can be described thus: Inhibition of trypsin (unknown origin). The format is protein assay. In short, it runs like this: as §2
Series [10] deals with T1, Plasminogen. The series can be described thus: Inhibition of human plasmin.
Target sequence in this assay (P00747 whole entry, looked up): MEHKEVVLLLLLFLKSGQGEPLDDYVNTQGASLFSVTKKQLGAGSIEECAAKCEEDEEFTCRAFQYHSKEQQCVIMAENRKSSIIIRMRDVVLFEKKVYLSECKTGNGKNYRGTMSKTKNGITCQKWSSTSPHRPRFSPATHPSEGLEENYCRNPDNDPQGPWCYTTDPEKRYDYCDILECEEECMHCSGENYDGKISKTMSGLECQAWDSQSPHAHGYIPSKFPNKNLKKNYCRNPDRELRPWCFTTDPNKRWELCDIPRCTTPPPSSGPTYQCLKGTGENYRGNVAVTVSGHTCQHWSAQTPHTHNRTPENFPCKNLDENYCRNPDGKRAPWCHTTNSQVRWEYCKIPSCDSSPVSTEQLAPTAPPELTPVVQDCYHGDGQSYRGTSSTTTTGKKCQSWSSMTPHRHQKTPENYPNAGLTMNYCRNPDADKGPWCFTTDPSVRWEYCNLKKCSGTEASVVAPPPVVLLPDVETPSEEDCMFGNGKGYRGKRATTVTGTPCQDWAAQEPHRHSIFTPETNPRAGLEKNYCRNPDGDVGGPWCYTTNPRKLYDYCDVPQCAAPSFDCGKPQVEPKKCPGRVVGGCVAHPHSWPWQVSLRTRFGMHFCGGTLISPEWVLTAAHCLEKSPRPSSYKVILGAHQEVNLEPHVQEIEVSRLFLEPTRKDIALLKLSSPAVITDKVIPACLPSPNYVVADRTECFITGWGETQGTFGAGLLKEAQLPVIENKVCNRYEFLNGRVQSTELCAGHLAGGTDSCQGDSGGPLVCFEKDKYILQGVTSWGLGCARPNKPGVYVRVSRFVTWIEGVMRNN

Each structure is given as a SMILES string.

Trypsin (Sus scrofa, UniProt P00761), sequence (P00761 whole entry): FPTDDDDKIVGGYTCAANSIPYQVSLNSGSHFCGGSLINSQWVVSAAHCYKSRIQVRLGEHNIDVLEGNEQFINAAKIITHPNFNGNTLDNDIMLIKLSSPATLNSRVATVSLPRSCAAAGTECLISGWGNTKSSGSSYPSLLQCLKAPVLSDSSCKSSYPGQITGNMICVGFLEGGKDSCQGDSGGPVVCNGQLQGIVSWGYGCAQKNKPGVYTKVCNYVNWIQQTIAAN
Plasma kallikrein, sequence (P03952 20-390 limits assumed): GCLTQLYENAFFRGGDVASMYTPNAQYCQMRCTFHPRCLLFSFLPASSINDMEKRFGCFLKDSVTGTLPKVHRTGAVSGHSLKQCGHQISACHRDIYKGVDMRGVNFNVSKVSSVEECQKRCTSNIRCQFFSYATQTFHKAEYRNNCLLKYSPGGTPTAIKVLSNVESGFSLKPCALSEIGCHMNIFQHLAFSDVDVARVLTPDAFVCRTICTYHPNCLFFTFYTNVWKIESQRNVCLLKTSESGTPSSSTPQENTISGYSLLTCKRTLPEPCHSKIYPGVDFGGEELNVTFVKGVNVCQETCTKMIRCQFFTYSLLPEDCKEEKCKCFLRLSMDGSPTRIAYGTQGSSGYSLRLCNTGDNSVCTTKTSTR
Plasma kallikrein, sequence (P03952 391-638 limits assumed): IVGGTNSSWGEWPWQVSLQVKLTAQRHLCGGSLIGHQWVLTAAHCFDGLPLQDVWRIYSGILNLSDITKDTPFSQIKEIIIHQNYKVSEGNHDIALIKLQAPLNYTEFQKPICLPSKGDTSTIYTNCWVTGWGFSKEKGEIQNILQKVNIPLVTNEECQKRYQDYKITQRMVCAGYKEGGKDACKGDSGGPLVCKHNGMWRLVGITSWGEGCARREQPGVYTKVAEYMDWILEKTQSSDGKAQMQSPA

Usually Ki stands for the equilibrium dissociation constant of an inhibitor or competing ligand from its target. One may read the IC50 as the concentration that gives 50% inhibition. `NCc1ccc(CNC(=O)[C@@H]2Cc3ccc(cc3)NC(=O)CCN3CCN(CCC(=O)Nc4ccc(cc4)C[C@@H](NS(=O)(=O)c4ccccc4)C(=O)N2)CC3)cc1.O=C(O)C(F)(F)F.O=C(O)C(F)(F)F.O=C(O)C(F)(F)F`: the Ki is over 100 µM in series [1]; 0.00054 µM on Plasminogen [4]; 0.00056 µM at Plasminogen [5]; 48.7 µM on Plasma kallikrein; 36.9 µM on Prothrombin; over 100 µM on Coagulation factor X. Moreover, on Trypsin [7], the Ki was determined as 1.54 µM. Also, the IC50 with Plasma [2] stood at 0.081 µM. For the same compound, the Activity result with Plasma [3] is “Non-Toxic”. For the same compound, the “Ratio IC50” value in the series with Plasma [6] came out at 3.

On to `N=C(N)c1ccc(CNC(=O)[C@H](Cc2cccc(CN)c2)NC(=O)[C@@H](CCCc2ccccc2)NS(=O)(=O)Cc2cccc(C(=O)O)c2)cc1`, for which, in the series on Plasma [8], the Activity entry is “Toxic”. The compound also returned a Ki at Trypsin [9] of 0.0036 µM.

Turning to `CC(C)(C)OC[C@@H](NS(=O)(=O)Cc1ccccc1)C(=O)NCC(=O)NCc1ccc(C(=N)N)cc1`, on Plasminogen [10], the Ki was determined as 7.7 µM.

The record behind these values is ChEMBL document CHEMBL4425109, “Optimization of Cyclic Plasmin Inhibitors: From Benzamidines to Benzylamines” (J Med Chem, 2016).
